# Calls of active or inactive are those of the source. The rule behind the calls is not given here.
# System: Staphylococcus aureus
# Assay: Antibacterial activity against Staphylococcus aureus UC-76 assessed as growth inhibition by gradient plate test
# Format: functional
# Conditions: not given
# In short: (§1)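 Modified gradient-plate method, in vitro. Panel: Streptococcus faecalis MGH-2, normal S. aureus UC-76, drug-resistant S. aureus S18713, E. coli Vogel, Shigella sonnei C-10.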
row,SMILES,MIC [µg/mL]
1,CN(C)C=O.Nc1nc(N)c2nc(CNc3ccc(Cl)c(Cl)c3)cnc2n1,< 0.25
2,CC(C)N(Cc1cnc2nc(N)nc(N)c2n1)c1ccc(Cl)c(Cl)c1,< 0.25
3,CCN(Cc1cnc2nc(N)nc(N)c2n1)c1ccc(Cl)cc1,< 0.25
4,CN(Cc1cnc2nc(N)nc(N)c2n1)c1ccc(Cl)c(Cl)c1,< 0.25
5,CN(Cc1cnc2nc(N)nc(N)c2n1)c1ccc(Cl)cc1,1.5
6,CN(Cc1cnc2nc(N)nc(N)c2n1)c1cccc2ccccc12,1

# System: Plasmodium berghei
# Assay: Antimalarial activity against trophozoite stage of Plasmodium berghei infected in mouse assessed as increase in mean survival time at 40 mg/kg, sc administered 72 hrs post infection
# Format: functional
# Conditions: route subcutaneous
row,SMILES,Survival [days]
1,CN(Cc1cnc2nc(N)nc(N)c2n1)c1cccc2ccccc12,5.4

# System: Staphylococcus aureus
# Assay: Antibacterial activity against drug-resistant Staphylococcus aureus S18713 assessed as growth inhibition by gradient plate test
# Format: functional
# Conditions: not given
# In short: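 In vitro test against a bacterial panel (S. faecalis MGH-2, S. aureus UC-76 and drug-resistant S18713, E. coli Vogel, Shigella sonnei C-10), run as a modified gradient plate procedure.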
row,SMILES,MIC [µg/mL]
1,CN(C)C=O.Nc1nc(N)c2nc(CNc3ccc(Cl)c(Cl)c3)cnc2n1,< 0.25
2,CC(C)N(Cc1cnc2nc(N)nc(N)c2n1)c1ccc(Cl)c(Cl)c1,< 0.25
3,CCN(Cc1cnc2nc(N)nc(N)c2n1)c1ccc(Cl)cc1,1.5
4,CN(Cc1cnc2nc(N)nc(N)c2n1)c1ccc(Cl)c(Cl)c1,1.5
5,CN(Cc1cnc2nc(N)nc(N)c2n1)c1ccc(Cl)cc1,2
6,CN(Cc1cnc2nc(N)nc(N)c2n1)c1cccc2ccccc12,> 2.5

# System: Escherichia coli
# Assay: Antibacterial activity against Escherichia coli Vogel assessed as growth inhibition by gradient plate test
# Format: functional
# Conditions: not given
# In short: as §1
row,SMILES,MIC [µg/mL]
1,CN(C)C=O.Nc1nc(N)c2nc(CNc3ccc(Cl)c(Cl)c3)cnc2n1,> 25
2,CC(C)N(Cc1cnc2nc(N)nc(N)c2n1)c1ccc(Cl)c(Cl)c1,> 25
3,CCN(Cc1cnc2nc(N)nc(N)c2n1)c1ccc(Cl)cc1,> 25
4,CN(Cc1cnc2nc(N)nc(N)c2n1)c1ccc(Cl)c(Cl)c1,> 25
5,CN(Cc1cnc2nc(N)nc(N)c2n1)c1ccc(Cl)cc1,> 25
6,CN(Cc1cnc2nc(N)nc(N)c2n1)c1cccc2ccccc12,> 25

# System: Plasmodium cynomolgi
# Assay: Antimalarial activity against trophozoite stage of Plasmodium cynomolgi infected in rhesus monkey at 3.16 mg/kg, po
# Format: functional, organism-based
# Parameters: dose 3.16 mg/kg
# Conditions: not given
# In short: (§2)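 Rhesus monkey, one oral dose. Trophozoite-induced P. cynomolgi infection at 3.16 mg/kg; sporozoite-induced P. cynomolgi infection at 10 mg/kg.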
row,SMILES,Activity
1,CN(Cc1cnc2nc(N)nc(N)c2n1)c1cccc2ccccc12,inactive

# System: Shigella sonnei
# Assay: Antibacterial activity against Shigella sonnei C-10 assessed as growth inhibition by gradient plate test
# Format: functional
# Conditions: not given
# In short: as §1
row,SMILES,MIC [µg/mL]
1,CN(C)C=O.Nc1nc(N)c2nc(CNc3ccc(Cl)c(Cl)c3)cnc2n1,> 25
2,CC(C)N(Cc1cnc2nc(N)nc(N)c2n1)c1ccc(Cl)c(Cl)c1,> 25
3,CCN(Cc1cnc2nc(N)nc(N)c2n1)c1ccc(Cl)cc1,> 25
4,CN(Cc1cnc2nc(N)nc(N)c2n1)c1ccc(Cl)c(Cl)c1,> 25
5,CN(Cc1cnc2nc(N)nc(N)c2n1)c1ccc(Cl)cc1,> 25
6,CN(Cc1cnc2nc(N)nc(N)c2n1)c1cccc2ccccc12,> 25

# System: Plasmodium cynomolgi
# Assay: Antimalarial activity against sporozoite stage of Plasmodium cynomolgi infected in rhesus monkey at 10 mg/kg
# Format: functional, organism-based
# Parameters: dose 10 mg/kg
# Conditions: not given
# In short: as §2
row,SMILES,Activity
1,CN(Cc1cnc2nc(N)nc(N)c2n1)c1cccc2ccccc12,inactive

# System: Enterococcus faecalis
# Assay: Antibacterial activity against Streptococcus faecalis MGH2 assessed as growth inhibition by gradient plate test
# Format: functional
# Conditions: not given
# In short: as §1
row,SMILES,MIC [µg/mL]
1,CN(C)C=O.Nc1nc(N)c2nc(CNc3ccc(Cl)c(Cl)c3)cnc2n1,< 0.25
2,CC(C)N(Cc1cnc2nc(N)nc(N)c2n1)c1ccc(Cl)c(Cl)c1,< 0.25
3,CCN(Cc1cnc2nc(N)nc(N)c2n1)c1ccc(Cl)cc1,< 0.25
4,CN(Cc1cnc2nc(N)nc(N)c2n1)c1ccc(Cl)c(Cl)c1,< 0.25
5,CN(Cc1cnc2nc(N)nc(N)c2n1)c1ccc(Cl)cc1,< 0.25
6,CN(Cc1cnc2nc(N)nc(N)c2n1)c1cccc2ccccc12,< 0.25

# System: Plasmodium berghei
# Assay: Antimalarial activity against drug-sensitive trophozoite stage of Plasmodium berghei infected in mouse assessed as increase in mean survival time up to 640 mg/kg, sc administered 72 hrs post infection
# Format: functional, organism-based
# Parameters: dose 640 mg/kg
# Conditions: not given
row,SMILES,Activity
1,CN(C)C=O.Nc1nc(N)c2nc(CNc3ccc(Cl)c(Cl)c3)cnc2n1,inactive
2,CC(C)N(Cc1cnc2nc(N)nc(N)c2n1)c1ccc(Cl)c(Cl)c1,inactive
3,CCN(Cc1cnc2nc(N)nc(N)c2n1)c1ccc(Cl)cc1,inactive
4,CN(Cc1cnc2nc(N)nc(N)c2n1)c1ccc(Cl)c(Cl)c1,inactive
5,CN(Cc1cnc2nc(N)nc(N)c2n1)c1ccc(Cl)cc1,inactive

# System: Plasmodium berghei
# Assay: Antimalarial activity against drug-sensitive trophozoite stage of Plasmodium berghei infected in mouse assessed as survival over 60 days at 320 mg/kg, sc administered 72 hrs post infection
# Format: functional, organism-based
# Parameters: dose 320 mg/kg
# Conditions: not given
row,SMILES,Activity
1,CN(Cc1cnc2nc(N)nc(N)c2n1)c1cccc2ccccc12,Active

# — ChEMBL document CHEMBL3272334, “Folate antagonists. 10. Synthesis and antimalarial effects of 6-[[(aryl and aralkyl)amino]methyl]-2,4-pteridinediamines and -pteridinediamine 8-oxides” (1978)
